The text below walks through data of ChEMBL document CHEMBL1649255, “Impact of novel human immunodeficiency virus type 1 reverse transcriptase mutations P119S and T165A on 4'-ethynylthymidine analog resistance profile” (Antimicrob Agents Chemother, 2009).

Experiment [1] has as its system Human immunodeficiency virus 1. The experiment can be described thus: Antiviral activity against wild-type HIV1 pNL4-3 infected in TZM-bl cells by luciferase assay. Format: functional, organism-based. Particulars: Human immunodeficiency virus 1, pNL4-3, TZM-bl. The method in brief: (§1)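 TZM-bl cells (LTR-driven luciferase reporter) at 5 × 10^4 per well in RPMI 1640 with 10% dialyzed FBS. They were preincubated 16 h at 37°C with a range of 4′-Ed4T, d4T, 3TC or AZT, then infected with NL4-3-derived clones at MOI 0.01. After 72 h, lysates were read for luciferase, with uninfected background subtracted. EC50 is from % of no-drug signal, reported as mean ± SD of three experiments.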

Experiment [2] concerns Human immunodeficiency virus 1. The experiment can be described thus: Antiviral activity against HIV1 pNL4-3 harboring Reverse transcriptase P119S mutant gene infected in TZM-bl cells after 72 hrs by luciferase assay. Format: functional, organism-based. As to conditions: Human immunodeficiency virus 1, pNL4-3, TZM-bl. The method in brief: as §1
Experiment [3] deals with Human immunodeficiency virus 1. The experiment can be described thus: Antiviral activity against HIV1 pNL4-3 harboring Reverse transcriptase T165A mutant gene infected in TZM-bl cells after 72 hrs by luciferase assay. Type of experiment: functional, organism-based. As to conditions: Human immunodeficiency virus 1, pNL4-3, TZM-bl. The gist of the method:
as §1

Experiment [4] relates to Human immunodeficiency virus 1. Nature of the experiment: Antiviral activity against HIV1 pNL4-3 harboring Reverse transcriptase M184V mutant gene infected in TZM-bl cells after 72 hrs by luciferase assay. Format: functional, organism-based. As to conditions: Human immunodeficiency virus 1, pNL4-3, TZM-bl. The gist of the method: as §1
Experiment [5] deals with Human immunodeficiency virus 1. Nature of the experiment: Antiviral activity against HIV1 pNL4-3 harboring Reverse transcriptase P119S/T165A mutant gene infected in TZM-bl cells after 72 hrs by luciferase assay. Format: functional, organism-based. As to conditions: Human immunodeficiency virus 1, pNL4-3, TZM-bl. The method in brief: as §1
The subject of experiment [6] is Human immunodeficiency virus 1. Nature of the experiment: Antiviral activity against HIV1 pNL4-3 harboring Reverse transcriptase P119S/M184V mutant gene infected in TZM-bl cells after 72 hrs by luciferase assay. Type of experiment: functional, organism-based. As to conditions: Human immunodeficiency virus 1, pNL4-3, TZM-bl. The gist of the method: as §1
In experiment [7] the test system is Human immunodeficiency virus 1. The experiment can be described thus: Antiviral activity against HIV1 pNL4-3 harboring Reverse transcriptase T165A/M184V mutant gene infected in TZM-bl cells after 72 hrs by luciferase assay. Type of experiment: functional, organism-based. As to conditions: Human immunodeficiency virus 1, pNL4-3, TZM-bl. The method in brief: as §1

The subject of experiment [8] is Human immunodeficiency virus 1. The experiment can be described thus: Antiviral activity against HIV1 pNL4-3 harboring Reverse transcriptase P119S/T165A/M184V mutant gene infected in TZM-bl cells after 72 hrs by luciferase assay. Type of experiment: functional, organism-based. As to conditions: Human immunodeficiency virus 1, pNL4-3, TZM-bl. The gist of the method: as §1

Experiment [9] deals with Human immunodeficiency virus 1. Nature of the experiment: Antiviral activity against HIV1 pNL4-3 harboring chimeric pTKD infected in TZM-bl cells after 72 hrs by luciferase assay. Particulars: Human immunodeficiency virus 1, pNL4-3, TZM-bl. Type of experiment: functional, organism-based. The method in brief: as §1
The target of experiment [10] is Human immunodeficiency virus type 1 reverse transcriptase (Human immunodeficiency virus 1, UniProt Q72547). The experiment can be described thus: Inhibition of wild-type HIV1 Reverse transcriptase. The gist of the method: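 Same steady-state dTTP incorporation reaction: 250 nM DNA 23-mer/RNA 36-mer primer/template, 2.5 nM RT, Tris-HCl pH 8.0/NaCl/MgCl2/DTT/BSA buffer, 37°C. The analog triphosphate inhibitor was added at various concentrations. Apparent dTTP Km was measured at each inhibitor level to derive Ki, and Ki/Km(dTTP) was used as an inhibition-efficiency index.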

The target in experiment [11] is Human immunodeficiency virus type 1 reverse transcriptase (Human immunodeficiency virus 1, UniProt Q72547, P119S). Nature of the experiment: Inhibition of HIV1 Reverse transcriptase P119S mutant. The method in brief:
(§2)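 Steady-state inhibition of dTTP incorporation used 2.5 nM wild-type or mutant RT and 250 nM DNA/RNA 23-mer/36-mer primer/template. Apparent dTTP Km was measured across varied 4′-Ed4TTP or d4TTP to give Ki. Ki/Km(dTTP) served as the inhibition index.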

Experiment [12] concerns the target Human immunodeficiency virus type 1 reverse transcriptase (Human immunodeficiency virus 1, UniProt Q72547, T165A). The experiment can be described thus: Inhibition of HIV1 Reverse transcriptase T165A mutant. The method in brief: as §2
The target of experiment [13] is Human immunodeficiency virus type 1 reverse transcriptase (Human immunodeficiency virus 1, UniProt Q72547, M184V). The experiment can be described thus: Inhibition of HIV1 Reverse transcriptase M184V mutant. The gist of the method:
as §2

Experiment [14] has as its target Human immunodeficiency virus type 1 reverse transcriptase (Human immunodeficiency virus 1, UniProt Q72547, P119S/T165A). Nature of the experiment: Inhibition of HIV1 Reverse transcriptase P119S/T165A mutant. The gist of the method: as §2
In experiment [15] the target is Human immunodeficiency virus type 1 reverse transcriptase (Human immunodeficiency virus 1, UniProt Q72547, M184V/P119S). The experiment can be described thus: Inhibition of HIV1 Reverse transcriptase P119S/M184V mutant. The gist of the method:
as §2

The target in experiment [16] is Human immunodeficiency virus type 1 reverse transcriptase (Human immunodeficiency virus 1, UniProt Q72547, M184V/T165A). Nature of the experiment: Inhibition of HIV1 Reverse transcriptase T165A/M184V mutant. The method in brief:
as §2

Experiment [17] concerns the target Human immunodeficiency virus type 1 reverse transcriptase (Human immunodeficiency virus 1, UniProt Q72547, M184V/P119S/T165A). Nature of the experiment: Inhibition of HIV1 Reverse transcriptase P119S/T165A/M184V mutant. The gist of the method:
as §2

Experiment [18] deals with Human immunodeficiency virus type 1 reverse transcriptase (Human immunodeficiency virus 1) (UniProt Q72547). Nature of the experiment: Ratio of Ki to Km for wild-type HIV1 Reverse transcriptase. The method in brief:
as §2

In experiment [19] the test system is Human immunodeficiency virus type 1 reverse transcriptase (Human immunodeficiency virus 1), Q72547 [P119S]. The experiment can be described thus: Ratio of Ki to Km for HIV1 Reverse transcriptase P119S mutant. The gist of the method: as §2
Experiment [20] relates to Human immunodeficiency virus type 1 reverse transcriptase (Human immunodeficiency virus 1), Q72547 [T165A]. The experiment can be described thus: Ratio of Ki to Km for HIV1 Reverse transcriptase T165A mutant. The method in brief: as §2
In experiment [21] the test system is Human immunodeficiency virus type 1 reverse transcriptase (Human immunodeficiency virus 1), Q72547 [M184V]. The experiment can be described thus: Ratio of Ki to Km for HIV1 Reverse transcriptase M184V mutant. The gist of the method: as §2
Experiment [22] has as its system Human immunodeficiency virus type 1 reverse transcriptase (Human immunodeficiency virus 1), Q72547 [P119S,T165A]. The experiment can be described thus: Ratio of Ki to Km for HIV1 Reverse transcriptase P119S/T165A mutant. The method in brief:
as §2

Experiment [23] relates to Human immunodeficiency virus type 1 reverse transcriptase (Human immunodeficiency virus 1), Q72547 [P119S,M184V]. The experiment can be described thus: Ratio of Ki to Km for HIV1 Reverse transcriptase P119S/M184V mutant. The method in brief: as §2
Experiment [24] deals with Human immunodeficiency virus type 1 reverse transcriptase (Human immunodeficiency virus 1), Q72547 [T165A,M184V]. The experiment can be described thus: Ratio of Ki to Km for HIV1 Reverse transcriptase T165A/M184V mutant. The gist of the method:
as §2

Experiment [25] relates to Human immunodeficiency virus type 1 reverse transcriptase (Human immunodeficiency virus 1), Q72547 [P119S,T165A,M184V]. The experiment can be described thus: Ratio of Ki to Km for HIV1 Reverse transcriptase P119S/T165A/M184V mutant. The gist of the method: as §2

Bounds are passed on as bounds.

Turning to `C=C[C@@]1(CO)C=C[C@H](n2cc(C)c(=O)[nH]c2=O)O1`, the EC50 in experiment [1] stood at 370 nM; in [2], 510 nM; in [3], 580 nM; in [4], 980 nM; in experiment [5], 350 nM; in experiment [6], 1380 nM. In addition, the values for the half-maximal effective concentration (EC50) in experiment [7], in experiment [8] and in [9] were 1320 nM, 1960 nM and 2100 nM, respectively.
In the case of `C=C[C@@]1(COP(=O)(O)OP(=O)(O)OP(=O)(O)O)C=C[C@H](n2cc(C)c(=O)[nH]c2=O)O1`, the Ki in [10] is 54 nM; in experiment [11], 110 nM; in [12], 80 nM; in experiment [13], 210 nM; in experiment [14] it was 24 nM; in [15], 640 nM. For the same compound, the Ki in experiment [16] came out at 660 nM; in [17], 730 nM. For the same compound, the Ki/Km in experiment [18] was 0.45; in experiment [19] it was 0.85; in experiment [20] it was 0.8; in [21], 1.7; in [22], 0.34; in experiment [23], 3.6. Moreover, the Ki/Km was 6 in experiment [24] and 4.9 in [25].
`Nc1ccn([C@@H]2CS[C@H](CO)O2)c(=O)n1` [LAMIVUDINE]: the EC50 is 650 nM in experiment [1]; 470 nM in experiment [2]; 1080 nM in experiment [3]; above 60000 nM in [4]; 2100 nM in experiment [5]; above 60000 nM in experiment [6]. Moreover, the EC50 in experiment [7], in [8] and in [9] was above 60000 nM throughout.
Regarding `Cc1cn([C@H]2C=C[C@@H](COP(=O)(O)OP(=O)(O)OP(=O)(O)O)O2)c(=O)[nH]c1=O` [STAVUDINE TRIPHOSPHATE], the Ki in experiment [10] worked out at 630 nM; in experiment [11], 640 nM; in [12], 210 nM; in [13], 790 nM; in experiment [14], 370 nM; in [15], 480 nM. For the same compound, the Ki is 300 nM in experiment [16] and 1050 nM in experiment [17]. In addition, the Ki/Km is 5.3 in [18]; 2.1 in experiment [19]; 2.1 in [20]; 6.6 in experiment [21]; 5.3 in experiment [22]; 2.7 in experiment [23]. For the same compound, the Ki/Km in [24] came out at 2.7; in experiment [25], 7.
`Cc1cn([C@H]2C=C[C@@H](CO)O2)c(=O)[nH]c1=O` [STAVUDINE]: the EC50 in experiment [1] worked out at 1250 nM; in experiment [2] it was 1440 nM; in experiment [3] it was 1460 nM; in experiment [4] it was 1400 nM; in experiment [5] it was 2480 nM; in experiment [6] it was 1550 nM. Moreover, the results for the EC50 in [7], in experiment [8] and in [9] were 1500 nM, 1280 nM and 1000 nM, respectively.
With `Cc1cn([C@H]2C[C@H](N=[N+]=[N-])[C@@H](CO)O2)c(=O)[nH]c1=O` [ZIDOVUDINE], the EC50 in experiment [1] was found to be 23 nM; in experiment [2] it was 17 nM; in experiment [3] it was 22 nM; in [4], 11 nM; in [5], 26 nM; in experiment [6], 11 nM. The EC50 was 24 nM in experiment [7], 53 nM in experiment [8] and 8 nM in experiment [9].
